Values after ≈ are worked out from the molar mass of the structure shown.
Legend:
[1] = system: Staphylococcus aureus; test: Antibacterial activity against methicillin-resistant Staphylococcus aureus NRS384 USA300 after 18 to 20 hrs by broth microdilution assay; assay type: functional
How it was run: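 Broth microdilution per CLSI. Strains grown aerobically overnight on tryptone soy agar at 37 °C, adjusted to 0.5 McFarland, then diluted in cation-adjusted Mueller-Hinton broth to about 5 × 10^5 CFU/mL. Compounds (10 mg/mL DMSO stocks) serially diluted. Incubated aerobically at 37 °C for 18-20 h. MIC is the lowest concentration with no visible growth.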

[2] = system: Acinetobacter baumannii; test: Antibacterial activity against Acinetobacter baumannii ATCC 19606; assay type: functional; details: ATCC 19606 = CIP 70.34 = JCM 6841
[3] = system: Escherichia coli; test: Antibacterial activity against Escherichia coli BW25113; assay type: functional
[4] = system: Escherichia coli; test: Antibacterial activity against TolC-deficient Escherichia coli JW55031; assay type: functional
[5] = system: Escherichia coli; test: Antibacterial activity against Escherichia coli ATCC 25922; assay type: functional
[6] = system: Klebsiella pneumoniae; test: Antibacterial activity against Klebsiella pneumoniae BAA-1706; assay type: functional
[7] = system: Pseudomonas aeruginosa; test: Antibacterial activity against Pseudomonas aeruginosa ATCC 27853; assay type: functional
[8] = system: Pseudomonas aeruginosa; test: Antibacterial activity against Pseudomonas aeruginosa ATCC 15442; assay type: functional
[9] = system: Acinetobacter baumannii; test: Bactericidal activity against Acinetobacter baumannii ATCC 19606; assay type: functional; details: ATCC 19606 = CIP 70.34 = JCM 6841
[10] = system: Escherichia coli; test: Bactericidal activity against Escherichia coli BW25113; assay type: functional
[11] = system: Escherichia coli; test: Bactericidal activity against TolC-deficient Escherichia coli JW55031; assay type: functional
[12] = system: Escherichia coli; test: Bactericidal activity against Escherichia coli ATCC 25922; assay type: functional
[13] = system: Klebsiella pneumoniae; test: Bactericidal activity against Klebsiella pneumoniae BAA-1706; assay type: functional
[14] = system: Pseudomonas aeruginosa; test: Bactericidal activity against Pseudomonas aeruginosa ATCC 27853; assay type: functional
[15] = system: Pseudomonas aeruginosa; test: Bactericidal activity against Pseudomonas aeruginosa ATCC 15442; assay type: functional
[16] = Aqueous solubility of the compound in phosphate buffered saline assessed as concentration that produces no precipitate measured as OD at 540 nm; assay type: physicochemical

C/C(=N\NC(=N)N)c1sc(-c2ccc(N3CCCC3)cc2)nc1C
MIC [1]: 16 µg/mL (≈ 46.7 µM)

GENTAMICIN
MIC [2]: 32 µg/mL
MIC [3]: < 0.5 µg/mL
MIC [4]: < 0.5 µg/mL
MIC [5]: 1 µg/mL
MIC [6]: 4 µg/mL
MIC [7]: 2 µg/mL
MIC [8]: 2 µg/mL
MBC [9]: 32 µg/mL
MBC [10]: < 0.5 µg/mL
MBC [11]: < 0.5 µg/mL
MBC [12]: 1 µg/mL
MBC [13]: 4 µg/mL
MBC [14]: 4 µg/mL
MBC [15]: 2 µg/mL

C/C(=N\NC(=N)N)c1sc(-c2ccc(N3CCC(Br)CC3)cc2)nc1C
MIC [1]: 8 µg/mL (≈ 18.4 µM)

C/C(=N\NC(=N)N)c1sc(-c2ccc(N3CCOCC3)cc2)nc1C
MIC [1]: > 128 µg/mL

C/C(=N\NC(=N)N)c1sc(-c2ccc(N3CCSC3)cc2)nc1C
MIC [1]: > 128 µg/mL

C/C(=N\NC(=N)N)c1sc(-c2ccc(N3CCC4CCCCC4C3)cc2)nc1C (configuration not stated)
MIC [1]: > 128 µg/mL

C/C(=N\NC(=N)N)c1sc(-c2ccc(N3CCSCC3)cc2)nc1C
MIC [1]: 32 µg/mL (≈ 85.4 µM)

C/C(=N\NC(=N)N)c1sc(-c2ccc(N3CCC3)cc2)nc1C
MIC [1]: > 128 µg/mL

C/C(=N\NC(=N)N)c1sc(-c2ccc(C3CCCCC3)cc2)nc1C
solubility kinetic [16]: 2.7 µM (≈ 0.96 µg/mL)

From ChEMBL document CHEMBL4406834, “Phenylthiazoles with nitrogenous side chain: An approach to overcome molecular obesity” (Eur J Med Chem, 2019)
